Calls of active or inactive are those of the source.
What was measured:
[1] = tested on: Mus musculus; test: Toxicity in mouse at 100 mg/kg, ip measured during maximal electroshock seizure test; assay type: organism-based; conditions: in vivo
[2] = tested on: Mus musculus; test: Anticonvulsant activity in mouse assessed as protection against maximal electroshock-induced seizures at 60 mg/kg, ip; assay type: functional, organism-based
Summary of the method: (§1)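 Mice dosed ip; maximal seizures induced by auricular electroshock (25 mA, 500 V, 50 Hz, 0.2 s). Endpoint: hind-limb tonic extension; animals without it scored protected. Read-out is number protected over number tested.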

[3] = tested on: Mus musculus; test: Anticonvulsant activity in ip dosed mouse assessed as protection against maximal electroshock-induced seizures; assay type: functional
Summary of the method: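 Mice were dosed ip. Maximal seizures were induced by auricular electrodes (25 mA, 500 V, 50 Hz, 0.2 s). Absence of hind-limb tonic extension counted as protection. […] Motor impairment was scored on a 10 rpm rotarod, giving TD50 the same way.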

[4] = tested on: Mus musculus; test: Anticonvulsant activity in mouse assessed as protection against maximal electroshock-induced seizures at 100 mg/kg, ip; assay type: functional, organism-based; summary of the method: as §1
[5] = tested on: Mus musculus; test: Toxicity in mouse assessed as effect on spontaneous activity at 32 mg/kg, ip measured for 30 mins by photoresistor actometer relative to control; assay type: organism-based; conditions: in vivo, 0.5 h
Summary of the method: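 Mice dosed ip; locomotor activity by photoresistor actometers counting light-beam interruptions. Each mouse was habituated 30 min in a cage, then crossings were counted over a 30 min session. Data are mean ± SEM and % change vs control; unpaired t test.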

[6] = tested on: HepG2; test: Cytotoxicity against human HepG2 cells assessed as effect on cell viability at 10 to 250 uM after 24 hrs by MTT assay; assay type: cell-based; conditions: hepg2, 24 h
Summary of the method: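 HepG2 cells grown in MEM with 10% FBS (37 °C, 5% CO2) and seeded at 1 × 10^4. After overnight culture, exposed to 10–250 μM for 24 h. MTT for 3 h, formazan dissolved, OD 570 nm. Viability is % of control ± SEM from three independent experiments.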

[7] = Protection index, ratio of TD50 for neurotoxicity in ip dosed mouse by rotarod test to ED50 for anticonvulsant activity in mouse by maximal electroshock seizure test; assay type: toxicity, organism-based; conditions: in vivo, read-out: Ratio TD50/ED50
[8] = tested on: Mus musculus; test: Anticonvulsant activity in mouse assessed as protection against subcutaneous pentylenetetrazole-induced seizures at 100 mg/kg, ip measured for 30 mins post pentylenetetrazole challenge at 0.5 hrs after compound dosing relative to control; assay type: functional
[9] = tested on: Mus musculus; test: Anticonvulsant activity in mouse assessed as increase in electroconvulsive threshold at 20 mg/kg, ip by maximal electroshock seizure threshold test relative to control; assay type: functional
[10] = tested on: Mus musculus; test: Neurotoxicity in mouse assessed as motor impairment by measuring time of escaping from chimney at 32 mg/kg, ip measured for 60 secs (reference value: 8.87 +/- 1.79 secs); assay type: toxicity, organism-based; conditions: in vivo, 1 min
Summary of the method: (§2)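 Mice dosed ip; trained, selected animals placed in a horizontal tube 25 cm long and 2.5 cm in diameter, then tube reversed so mice must climb out backward. Read-outs: escape time (s) ± SEM and % animals losing coordination versus control. Unpaired t test.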

[11] = tested on: Mus musculus; test: Anticonvulsant activity in mouse assessed as protection against subcutaneous pentylenetetrazole-induced seizures at 30 mg/kg, ip measured for 30 mins post pentylenetetrazole challenge at 0.5 hrs after compound dosing relative to control; assay type: functional
[12] = tested on: Mus musculus; test: Anticonvulsant activity in mouse assessed as protection against subcutaneous pentylenetetrazole-induced seizures by measuring latency time of tonic seizures at 100 mg/kg, ip measured for 30 mins post pentylenetetrazole challenge at 0.5 hrs after compound dosing (reference value: 562.8 to 614.9 secs); assay type: functional
[13] = tested on: Mus musculus; test: Neurotoxicity in mouse assessed as motor impairment by measuring loss of coordination at 32 mg/kg, ip measured for 60 secs by chimney test relative to control; assay type: toxicity, organism-based; conditions: in vivo, 1 min; summary of the method: as §2
[14] = tested on: Mus musculus; test: Anticonvulsant activity in mouse assessed as protection against subcutaneous pentylenetetrazole-induced seizures by measuring latency time of tonic seizures at 30 mg/kg, ip measured for 30 mins post pentylenetetrazole challenge at 0.5 hrs after compound dosing (reference value: 562.8 to 614.9 secs); assay type: functional
[15] = tested on: Mus musculus; test: Anticonvulsant activity in mouse assessed as current strength required to induce tonic hind-limb extension in 50% of the animals at 20 mg/kg, ip by maximal electroshock seizure threshold test (reference value: 6.05 to 8.13 mA); assay type: functional
[16] = tested on: HepG2; test: Cytotoxicity against human HepG2 cells assessed as effect on cell viability at 10 to 250 uM after 24 hrs by neutral red assay; assay type: cell-based; conditions: hepg2, 24 h
Summary of the method: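 HepG2 cells seeded at 5 × 10^4 per well, then after 24 h given medium with 10–250 μM for 24 h. Viability by neutral red staining, OD 570 nm. Results are % of control ± SEM, three independent experiments.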

[17] = tested on: Mus musculus; test: Anticonvulsant activity in mouse assessed as protection against maximal electroshock-induced seizures at 10 mg/kg, ip; assay type: functional, organism-based; summary of the method: as §1
[18] = tested on: Mus musculus; test: Toxicity in mouse at 10 mg/kg, ip measured during maximal electroshock seizure test; assay type: organism-based; conditions: in vivo
[19] = Cytotoxicity against mouse CRL-2541 cells assessed as effect on cell viability at 10 to 250 uM after 24 hrs by MTT assay; assay type: cell-based
[20] = tested on: Mus musculus; test: Analgesic activity in mouse assessed as decrease in time of paw licking during phase 2 at 32 mg/kg, ip measured for 15 to 30 mins by formalin test relative to control; assay type: functional; design: scale not given: the % may be the effect or the level left
Summary of the method: (§3)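 Formalin test in mice: 20 μL of 5% formalin injected intraplantarly into the right hind paw. Each mouse was observed alone in a glass beaker for 30 min. Time (s) spent licking or biting the injected paw was recorded at 0–5 min (acute phase) and 15–30 min (inflammatory phase).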

[21] = Neurotoxicity in ip dosed mouse assessed as motor impairment measured for one min by rotarod test; assay type: toxicity, organism-based; conditions: in vivo
Summary of the method: (§4)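 Mice trained on an accelerating rotarod, then tested at least 24 h later after ip pretreatment, on a rod turning at 10 rpm. Neurotoxicity was scored as failure to stay on the rod for one minute. Read-out is mice impaired over mice tested.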

[22] = tested on: Mus musculus; test: Analgesic activity in mouse assessed as decrease in time of paw licking during phase 1 at 32 mg/kg, ip measured for 5 mins by formalin test relative to control; assay type: functional; design: scale not given: the % may be the effect or the level left; summary of the method: as §3
[23] = tested on: Mus musculus; test: Toxicity in mouse at 20 mg/kg, ip measured during maximal electroshock seizure test; assay type: organism-based; conditions: in vivo
[24] = tested on: Mus musculus; test: Anticonvulsant activity in mouse assessed as protection against maximal electroshock-induced seizures at 20 mg/kg, ip; assay type: functional, organism-based; summary of the method: as §1
[25] = tested on: Mus musculus; test: Toxicity in mouse at 15 mg/kg, ip measured during maximal electroshock seizure test; assay type: organism-based; conditions: in vivo
[26] = tested on: Mus musculus; test: Neurotoxicity in mouse assessed as motor impairment at 100 mg/kg, ip measured for one min by rotarod test; assay type: toxicity, organism-based; conditions: in vivo, 1 min; summary of the method: as §4
[27] = tested on: Mus musculus; test: Neurotoxicity in mouse assessed as motor impairment at 30 mg/kg, ip measured for one min by rotarod test; assay type: toxicity, organism-based; conditions: in vivo, 1 min; summary of the method: as §4
[28] = tested on: Mus musculus; test: Toxicity in mouse at 30 mg/kg, ip measured during maximal electroshock seizure test; assay type: organism-based; conditions: in vivo
[29] = tested on: Mus musculus; test: Anticonvulsant activity in mouse assessed as protection against maximal electroshock-induced seizures at 30 mg/kg, ip; assay type: functional, organism-based; summary of the method: as §1

## Cc1cccc(C)c1OCCCCN[C@H]1CC[C@H](O)CC1
[1]
  Activity: Toxic
[2]
  Activity: inactive

## CC(C)NCC(O)COc1cccc2ccccc12 (configuration not stated) [PROPRANOLOL]
[3]
  ED50: 15 mg/kg

## Cc1ccc(OCCN[C@H]2CCCC[C@@H]2O)c(C)c1 (racemic)
[4]
  Activity: Active
[5]
  Activity: 8.2%
[6]
  Activity: Non-Toxic
[7]
  selectivity ratio: 2.41
[3]
  ED50: 31.8 mg/kg
[8]
  Activity: 57.71%
[1]
  Activity: Non-Toxic
[9]
  Activity: 23.9%
[10]
  Time: 4.75 s
[11]
  Activity: 2.42%
[12]
  Time: 921 s
[13]
  Activity: 0%
[14]
  Time: 576.4 s
[15]
  Activity: 9.33 mA
[16]
  Activity: Non-Toxic
[17]
  Activity: inactive
[18]
  Activity: Toxic
[19]
  Activity: Non-Toxic
[20]
  Activity: 46.16%
[21]
  TD50 at 1 min: 76.8 mg/kg
[22]
  Activity: 18.55%

## Cc1cccc(C)c1OCCOCCNCC(O)c1ccccc1 (racemic)
[4]
  Activity: Active
[7]
  selectivity ratio: 2.76
[3]
  ED50: 13 mg/kg
[1]
  Activity: Non-Toxic
[23]
  Activity: Non-Toxic
[24]
  Activity: Active
[25]
  Activity: Non-Toxic
[18]
  Activity: Non-Toxic
[21]
  TD50 at 1 min: 36 mg/kg

## Cc1cccc(Cl)c1OCCOCCNC[C@H](O)c1ccccc1
[26]
  Activity: Toxic

## CCC(CO)NCCOCCOc1cc(C)ccc1Cl (racemic)
[4]
  Activity: Active
[26]
  Activity: Toxic
[27]
  Activity: Non-Toxic

## Cc1cccc(Cl)c1OCCCCNC(C)CO (racemic)
[4]
  Activity: Active
[7]
  selectivity ratio: 2.4
[3]
  ED50: 19.1 mg/kg
[1]
  Activity: Non-Toxic
[23]
  Activity: Non-Toxic
[25]
  Activity: Non-Toxic
[21]
  TD50 at 1 min: 45.7 mg/kg

## CCC(O)CNCCOCCOc1cc(Cl)ccc1C (racemic)
[4]
  Activity: Active
[28]
  Activity: Non-Toxic
[1]
  Activity: Non-Toxic
[29]
  Activity: inactive
[26]
  Activity: Toxic

## Cc1cccc(Cl)c1OCCCCN[C@@H](C)CO
[26]
  Activity: Toxic

## CCC(CO)NCCCCOc1cc(C)ccc1Cl (racemic)
[4]
  Activity: Active
[28]
  Activity: Non-Toxic
[1]
  Activity: Non-Toxic
[26]
  Activity: Toxic
[27]
  Activity: Non-Toxic

## Cc1cccc(C)c1OCC(C)N (configuration not stated) [MEXILETINE]
[3]
  ED50: 20 mg/kg

## Cc1ccc(Cl)c(OCCCCN[C@H](C)CO)c1
[4]
  Activity: Active
[28]
  Activity: Non-Toxic
[1]
  Activity: Non-Toxic
[29]
  Activity: inactive
[26]
  Activity: Toxic
[27]
  Activity: Non-Toxic
